Screening data (PubChem)
TAAR1 agonist: human TAAR1 agonists, primary screen, Fluo-8 calcium fluorescence, CHO RD-HGA16 cells; Trace amine-associated receptor 1 (Homo sapiens), Q96RJ0; vehicle wells 0%, saturating PEA agonist 100%; activation, % at 3 µM; hit rate 0.99% among 360,000; AID 624467, 2012;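 active means activation above the mean activation of all test compounds in the run plus 3 SD, cut at about 38% in these data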
Target sequence (Q96RJ0 whole entry, looked up): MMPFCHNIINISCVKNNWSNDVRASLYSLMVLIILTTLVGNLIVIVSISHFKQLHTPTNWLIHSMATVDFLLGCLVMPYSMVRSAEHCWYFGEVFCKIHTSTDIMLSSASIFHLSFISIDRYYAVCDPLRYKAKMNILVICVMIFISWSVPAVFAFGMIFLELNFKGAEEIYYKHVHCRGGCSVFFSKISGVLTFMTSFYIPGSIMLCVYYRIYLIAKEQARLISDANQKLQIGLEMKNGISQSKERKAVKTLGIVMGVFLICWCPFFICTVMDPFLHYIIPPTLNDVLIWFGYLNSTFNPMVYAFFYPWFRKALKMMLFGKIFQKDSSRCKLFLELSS
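test system = CHO RD-HGA16 cells carrying human TAAR1 plus Gα16 | schedule = 17-24 h seeding, 75 min 37 °C dye, 30 min RT | compound dosing = 3 µM single concentration | control set = DMSO and PEA EC100 | replicates = n 1 | signal = Fluo-8 fluorescence, 5 s baseline then 140 s kinetic read | measure = percent activation vs PEA EC100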
TAAR1 antag: human TAAR1 antagonists, primary screen, Fluo-8 calcium fluorescence, CHO RD-HGA16 cells; antagonist; hit rate 1.5% among 360,000; inhibition, % at 3 µM; Trace amine-associated receptor 1 (Homo sapiens), Q96RJ0;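 active means inhibition above a per-plate cutoff, the mean inhibition of test compounds on that plate plus 3 SD, cut at about 49% in these data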;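 further: 0% = DMSO plus EC80 beta-PEA response and 100% = DMSO alone without agonist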
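System: CHO RD-HGA16 cells bearing hTAAR1. Reagent: EC80 β-phenethylamine stimulus. Schedule: seeding 17-24 h prior, 75-min 37 °C, 30-min RT dye loading. Signal: Fluo-8 intracellular calcium dye fluorescence, real-time kinetic reads. Read-out: % inhibition from peak post-agonist over basal fluorescence ratio. Benchmarks: vehicle wells and EC80 agonist wells. Replicates: n of 1.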
rCAG RNA binder: binders of r(CAG) RNA repeats, primary screen, biochemical, fluorescence; hit rate 1.3% among 370,000; r(CAG) RNA repeat, TO-PRO-1 dye displacement fluorescence; inhibition, % at 3 µM;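 active means inhibition above the plate cutoff, the mean of all test compounds on that plate plus 3 SD, cut at about 35% in these data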;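 further: 0% = DMSO alone and 100% = 100 µM mitoxantrone as full dye displacement; higher means more dye released from RNA so lower well fluorescence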
HCV core dimer: inhibitors of HCV core protein dimerization, primary screen, biochemical, TR-FRET, high-throughput | inhibition, % at 5 µM | TR-FRET GST/Flag-core106 dimerization, 1536-well | hit rate 0.33% among 300,000;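 active means inhibition above the mean of all tested compounds plus 3 SD, set per screening campaign, cut at about 45% in these data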
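Assay system: GST-tagged and Flag-tagged HCV core protein residues 1-106 / Times: compound-protein-antibody incubation 4 h at 22.5 °C / Signal: time-resolved FRET, ex 340 nm, em 617 and 671 nm / Evaluation: % inhibition based on acceptor/donor emission ratio / Benchmarks: wells lacking GST-core106 and wells with excess unlabelled core106 / Repeats: singlicate, one well per compound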
HCV NS3 hel inh: inhibitors of HCV NS3 helicase, primary screen, biochemical, Cy5 molecular beacon fluorescence; NS3 helicase DNA unwinding; inhibition, % at 10.9 µM; hit rate 0.56% among 290,000;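 active means inhibition above the mean of all tested compounds plus 3 SD, set per campaign, cut at about 35% in these data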;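 further: 0% = DMSO wells and 100% = thioflavine S control wells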
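Assay system – hepatitis C virus NS3 helicase domain fragment enzyme · Buffer or medium – MOPS pH 6.5, MgCl2, DTT, Tween20, BSA · Reagent – Cy5/quencher beacon DNA duplex and ATP to start · Compound – single 10.9 µM dose · Timing – 1 h at 25 °C · Technique – Cy5 beacon fluorescence read at start and 1 h · Measure – % inhibition of unwinding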
nonsel antag count: nonselective antagonists in TAAR1 counter-screen cells, counter-screen for hTAAR1 antagonist project, cell-based, fluorescence, calcium. shares compounds with TAAR1 antag. counterscreen cell line, antagonist mode. inhibition, % at 3 µM. hit rate 77% among 2,400. AID 651780, 2012; in the data active means inhibition above about 22%;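 further: CHO-Ga16 host cells stimulated with ATP at an EC80 level; 0% = agonist EC80 plus vehicle and 100% = vehicle without agonist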
TAAR1 ant conf: human TAAR1 antagonists, retest of hits, confirmation, cell-based, fluorescence; AID 651785, 2012; TAAR1-expressing cells, fluorescence antagonist read-out; hit rate 40% among 2,400; shares compounds with TAAR1 antag; inhibition, % at 3 µM; in the data active means inhibition above about 49%;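 further: CHO-Ga16 host cells challenged with agonist PEA near its EC80; 0% = agonist at EC80 plus vehicle and 100% = vehicle with no agonist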
Ga16 nonsel ag: calcium activation in Ga16-expressing cells, counter-screen for TAAR1 antagonist project, cell-based, fluorescence; shares compounds with TAAR1 antag; agonist counterscreen; activation, % at 3 µM; hit rate 18% among 2,400; in the data active means activation above about 12%;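 further: 0% = vehicle wells and 100% = saturating stimulus response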
TAAR1 ag counter: TAAR1 activation by candidate antagonists – cell-based, fluorescence, counter-screen for TAAR1 antagonist project; shares compounds with TAAR1 antag; hTAAR1 cell line, agonist mode; activation, % at 3 µM; hit rate 2% among 2,400; AID 651955, 2012; in the data active means activation above about 37%;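 further: CHO cells stably expressing TAAR1 with calcium dye readout; 0% = DMSO vehicle and 100% = full agonist response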
An asterisk follows results filed as active; / = no result given. The list is not random: actives were taken first. Their share in the collection is about 3.7%.

SMILES	TAAR1 agonist	TAAR1 antag	rCAG RNA binder	HCV core dimer	HCV NS3 hel inh	nonsel antag count	TAAR1 ant conf	Ga16 nonsel ag	TAAR1 ag counter
COCCN(C)Cc1nc(C(c2ccccc2)c2ccccc2)no1	-1	-22	-7	-1	-11	/	/	/	/
Cc1nn(-c2ccccc2)c2sc(C(=O)NC3CCCc4ccccc43)cc12 (configuration not stated)	/	/	10	/	/	/	/	/	/
N#CNC(=Nc1ccccc1)SCc1ccc(C(=O)O)cc1	3	-10	4	-3	2	/	/	/	/
Cc1cc(=O)[nH]c(SCC(=O)NNC(=O)Cc2ccccc2)n1	0	-1	-3	3	-8	/	/	/	/
CC(=O)c1ccc(N2CCN(C(=O)c3cc4c(-c5ccccc5F)nn(C)c4s3)CC2)cc1	1	55*	7	10	-34	26*	34	6	4
CCCCN1CC[C@@H](C)Oc2cc(Br)ccc2S1(=O)=O	/	/	1	/	/	/	/	/	/
COC(=O)C1CN(Cc2ccc(OC)cc2)CCS(=O)(=O)N1Cc1ccccc1 (configuration not stated)	/	/	4	/	/	/	/	/	/
N#C/C(=C/c1ccc(N2CCOCC2)o1)C(=O)NC1CCCCC1	23	16	-29	-9	10	/	/	/	/
Cc1cc(Br)c(OCc2ccc(C(=O)N/N=C/c3ccc[nH]3)cc2)c(Br)c1	/	/	12	/	/	14	/	3	/
CCCN1CCCCC(NC(=O)c2ccc(C)cc2C)C1=O (configuration not stated)	4	-8	-2	/	/	/	/	/	/
COc1ccc2c(c1)[C@@]1(OCCC=C[C@H]1C)C(=O)N2CC1CC1	4	-6	0	/	/	/	/	/	/
Fc1ccc(F)c(Cn2ccc3ccc(-c4ccc5ccn(Cc6cc(F)ccc6F)c5c4)cc32)c1	/	/	4	/	/	/	/	/	/
Cc1cccc(C(=O)NN2C(=O)C3C(c4ccccc4)C=CC(c4ccccc4)C3C2=O)c1 (configuration not stated)	24	92*	9	2	-12	54*	60*	14*	9
CCOc1cc(/C=N/NC(=O)c2cc(-c3cccc(OC)c3)nc3ccccc23)ccc1O	8	76*	21	5	/	14	46	8	8
COC(=O)C1(CC2CC(c3cccc(Br)c3)=NO2)CCN(C(=O)OC(C)(C)C)CC1 (configuration not stated)	12	71*	3	5	-8	29*	64*	5	7
COCc1ccc(C(=O)Nc2cccc(S(=O)(=O)N(C)c3ccccc3)c2)cc1	10	53*	2	/	/	32*	38	8	5
COc1ccc(N(CC(=O)NCCSc2ccc(C)cc2)S(=O)(=O)c2ccccc2)c(OC)c1	9	68*	-1	17	-17	22*	51*	9	11
O=C(N/N=C/C=C/c1ccccc1[N+](=O)[O-])c1cc(-c2cccnc2)nc2ccccc12	11	59*	8	6	-7	33*	43	4	-1
CCN=C(Nc1cccc(F)c1)SC1CC(=O)N(c2ccc(OC)cc2)C1=O (configuration not stated)	15	72*	2	6	-17	34*	55*	7	6
CCOc1ccccc1NC(=O)CNC(=O)c1nn(-c2ccc(OC)c(OC)c2)c(=O)c2ccccc12	17	60*	-1	8	-14	30*	41	7	14
Cc1ccccc1-c1cc(C(=O)NCc2cccc(Br)c2)n(CC2CC(c3cccnc3)=NO2)n1 (configuration not stated)	11	69*	2	/	/	26*	38	7	9
O=C(CCCC(=O)Nc1cccc(Br)c1)N/N=C/c1cc([N+](=O)[O-])ccc1O	1	12	26	-7	-12	/	/	/	/
CC(C)C(=O)NC(=S)Nc1ccc(S(=O)(=O)N(C)Cc2ccccc2)cc1	6	69*	0	7	-3	34*	50*	7	-2
COC(=O)c1cc(-c2cc3ccccc3o2)c(=O)n2c1CCC2	/	/	4	/	/	/	/	/	/
C[C@@H]1CN([C@H](C)CO)S(=O)(=O)c2ccc(C#Cc3ccccc3F)cc2O[C@H]1CN(C)C(=O)c1ccc2c(c1)OCO2	34	73*	12	/	/	34*	59*	12*	17
SMILES	TAAR1 agonist	TAAR1 antag	rCAG RNA binder	HCV core dimer	HCV NS3 hel inh	nonsel antag count	TAAR1 ant conf	Ga16 nonsel ag	TAAR1 ag counter
O=[N+]([O-])c1ccc(-c2c(-c3ccccc3)ncc3cc(F)ccc23)cc1	0	82*	-1	/	/	19	55*	1	3
C#CCN1C[C@@]2(O)CC[C@@H](O)[C@@H](OC)[C@@H]2[C@@]1(C)[C@H](O)CC=C(C)C	0	-8	0	/	/	/	/	/	/
Cc1cccc(C(=O)Oc2ccc(/C=N/NC(=O)c3ccccc3O)cc2)c1	7	68*	19	10	10	49*	58*	8	4
COc1cccc(-c2ncn(CCc3ccccc3OC)c2CC(C)C)c1	11	62*	2	/	/	39*	49*	8	38*
COC(=O)[C@]12C[C@H](CC(=O)NCc3ccc(OC)c(OC)c3)C(=O)N(Cc3ccc(Cl)cc3Cl)C1=C[C@H](C1CCCC1)O[C@@H]2C	/	/	10	/	/	/	/	/	/
Cc1ccc(S(=O)(=O)Nc2nc(C)c(NC(=O)OCCCl)s2)cc1	2	-8	12	-5	3	/	/	/	/
CCCN1CCS(=O)(=O)N(Cc2cn(CC(=O)OCC)nn2)C(C(=O)OC)C1 (configuration not stated)	/	/	-1	/	/	/	/	/	/
O=C1Nc2ccccc2C1=O	1	4	0	3	/	/	/	/	/
CC(NCc1ccco1)C(=O)N1CCCC1 (configuration not stated)	/	/	6	/	/	/	/	/	/
COC(=O)[C@]12C[C@H](CC(=O)NCC34CC5CC(CC(C5)C3)C4)C(=O)N(CCc3ccc(OC)c(OC)c3)C1=C[C@H](COCc1ccccc1)O[C@@H]2C	/	/	10	/	/	/	/	/	/
